Reference: ChEMBL document CHEMBL6114937, “Synthesis and anti-tumor activity of new benzofuran-based chalcone derivatives as potent VEGFR-2 inhibitors” (RSC Med Chem, 2025)

Experiments:
[1] = system: HCC1806; test: Cytotoxicity against human HCC1806 cells assessed as inhibition of cell viability incubated for 48 hrs by MTT assay; type: functional, cell-based; details: HCC1806, 48 h
Procedure, shortened: (§1)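 Log-phase cells seeded at 5 × 10^4 cells per mL in 96-well plates, cultured overnight at 37 °C, 5% CO2, then treated at 100, 50, 25, 12.5 and 6.25 μmol L−1, triplicate wells per concentration, for 48 h. MTT (20 μL of 5 mg ml−1) added for 4 h; after centrifugation the medium was removed and the formazan dissolved in DMSO. A570 was read and IC50 calculated. Cisplatin served as positive control.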

[2] = system: A549; test: Cytotoxicity against human A549 cells assessed as inhibition of cell viability incubated for 48 hrs by MTT assay; type: functional, cell-based; details: A549, 48 h; procedure, shortened: as §1
[3] = system: HeLa; test: Cytotoxicity against human HeLa cells assessed as inhibition of cell viability incubated for 48 hrs by MTT assay; type: functional, cell-based; procedure, shortened: as §1
[4] = system: HCC1806; test: Induction of apoptosis in human HCC1806 cells assessed as proportion of late apoptotic cells at 6 uM incubated for 24 hrs by AnnexinV-FITC/PI staining based flow cytometry (reference value: 5.29 %); type: functional
[5] = biological target: Vascular endothelial growth factor receptor 2 (Homo sapiens) (UniProt P35968); test: Inhibition of VEGFR-2 (unknown origin) at 100 uM incubated for 90 mins by Kinase-Glo MAX reagent based luminescence analysis relative to control
Vascular endothelial growth factor receptor 2 (Homo sapiens), sequence (P35968 whole entry): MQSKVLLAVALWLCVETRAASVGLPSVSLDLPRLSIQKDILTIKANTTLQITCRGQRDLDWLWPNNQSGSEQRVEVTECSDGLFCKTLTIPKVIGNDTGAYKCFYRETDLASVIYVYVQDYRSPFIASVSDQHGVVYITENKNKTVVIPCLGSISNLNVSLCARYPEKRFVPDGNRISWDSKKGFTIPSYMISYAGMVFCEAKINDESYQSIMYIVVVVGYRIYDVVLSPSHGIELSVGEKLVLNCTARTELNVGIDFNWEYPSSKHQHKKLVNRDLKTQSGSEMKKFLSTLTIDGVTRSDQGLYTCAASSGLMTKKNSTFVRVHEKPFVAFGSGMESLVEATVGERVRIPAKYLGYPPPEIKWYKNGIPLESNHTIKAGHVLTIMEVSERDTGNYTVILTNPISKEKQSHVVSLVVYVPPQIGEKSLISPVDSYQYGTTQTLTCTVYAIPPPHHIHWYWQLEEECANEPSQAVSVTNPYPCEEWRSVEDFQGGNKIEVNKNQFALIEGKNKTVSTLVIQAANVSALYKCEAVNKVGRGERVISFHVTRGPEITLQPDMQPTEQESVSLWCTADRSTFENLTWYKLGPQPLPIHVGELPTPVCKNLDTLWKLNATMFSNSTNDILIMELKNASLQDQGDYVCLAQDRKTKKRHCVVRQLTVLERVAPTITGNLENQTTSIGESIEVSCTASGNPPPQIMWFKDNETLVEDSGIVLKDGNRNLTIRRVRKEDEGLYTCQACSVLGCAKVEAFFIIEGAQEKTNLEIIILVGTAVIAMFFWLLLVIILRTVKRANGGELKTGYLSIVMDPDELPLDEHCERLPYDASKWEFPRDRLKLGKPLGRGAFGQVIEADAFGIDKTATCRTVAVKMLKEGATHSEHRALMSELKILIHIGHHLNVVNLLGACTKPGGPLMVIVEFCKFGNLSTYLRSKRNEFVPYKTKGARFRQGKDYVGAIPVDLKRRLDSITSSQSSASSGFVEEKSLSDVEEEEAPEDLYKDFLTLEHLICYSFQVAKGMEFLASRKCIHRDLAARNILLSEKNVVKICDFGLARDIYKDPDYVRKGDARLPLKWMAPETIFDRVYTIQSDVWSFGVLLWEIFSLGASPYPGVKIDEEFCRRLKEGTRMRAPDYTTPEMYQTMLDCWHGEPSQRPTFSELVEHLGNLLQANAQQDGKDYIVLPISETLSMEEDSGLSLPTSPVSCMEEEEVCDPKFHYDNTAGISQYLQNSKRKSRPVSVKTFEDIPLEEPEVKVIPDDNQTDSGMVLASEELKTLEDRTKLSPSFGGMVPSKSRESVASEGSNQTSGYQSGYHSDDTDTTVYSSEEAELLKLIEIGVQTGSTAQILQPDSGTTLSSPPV
Procedure, shortened: (§2)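 A VEGFR-2 (KDR) kinase kit was used. Compound was made in DMSO and diluted in 1× kinase buffer 1, with matched DMSO in all wells. Master mix and compound were combined, and the reaction was started with diluted VEGFR-2 kinase, then incubated at 30 °C for 45 min. Kinase-Glo MAX reagent was added for 15 min at room temperature before luminescence was read. Blank and positive-control wells were included.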

[6] = system: HCC1806; test: Induction of apoptosis in human HCC1806 cells assessed as proportion of necrotic cells at 6 uM incubated for 24 hrs by AnnexinV-FITC/PI staining based flow cytometry (reference value: 3.40 %); type: functional
[7] = system: HCC1806; test: Induction of apoptosis in human HCC1806 cells assessed as proportion of early apoptotic cells at 6 uM incubated for 24 hrs by AnnexinV-FITC/PI staining based flow cytometry (reference value: 5.32 %); type: functional
[8] = system: HCC1806; test: Induction of apoptosis in human HCC1806 cells assessed as proportion of early apoptotic cells at 3 uM incubated for 24 hrs by AnnexinV-FITC/PI staining based flow cytometry (reference value: 5.32 %); type: functional
[9] = biological target: Vascular endothelial growth factor receptor 2 (Homo sapiens) (UniProt P35968); test: Inhibition of VEGFR-2 (unknown origin) at 25 uM incubated for 90 mins by Kinase-Glo MAX reagent based luminescence analysis relative to control; procedure, shortened: as §2
[10] = system: HCC1806; test: Induction of apoptosis in human HCC1806 cells assessed as proportion of viable cells at 6 uM incubated for 24 hrs by AnnexinV-FITC/PI staining based flow cytometry (reference value: 86.0 %); type: functional
[11] = biological target: Vascular endothelial growth factor receptor 2 (Homo sapiens) (UniProt P35968); test: Inhibition of VEGFR-2 (unknown origin) at 50 uM incubated for 90 mins by Kinase-Glo MAX reagent based luminescence analysis relative to control
[12] = system: HCC1806; test: Induction of apoptosis in human HCC1806 cells assessed as proportion of viable cells at 3 uM incubated for 24 hrs by AnnexinV-FITC/PI staining based flow cytometry (reference value: 86.0 %); type: functional
[13] = system: HCC1806; test: Induction of apoptosis in human HCC1806 cells assessed as proportion of late apoptotic cells at 3 uM incubated for 24 hrs by AnnexinV-FITC/PI staining based flow cytometry (reference value: 5.29 %); type: functional
[14] = system: HCC1806; test: Induction of apoptosis in human HCC1806 cells assessed as proportion of necrotic cells at 3 uM incubated for 24 hrs by AnnexinV-FITC/PI staining based flow cytometry (reference value: 3.40 %); type: functional

Row | SMILES | IC50 [1] [µM] | IC50 [2] [µM] | IC50 [3] [µM] | further results
1 | COc1cc2ncnc(Nc3ccc4oc(C(=O)/C=C/c5ccc(O)cc5)cc4c3)c2cc1OC | 6.6 | 6.27 | 6.19 | 
2 | COc1cc2ncnc(Nc3ccc4oc(C(=O)/C=C/c5ccc(Cl)cc5)cc4c3)c2cc1OC | > 25 | > 25 | > 25 | 
3 | COc1cc2ncnc(Nc3ccc4oc(C(=O)/C=C/c5c[nH]c6ccc(Br)cc56)cc4c3)c2cc1OC | > 25 | > 25 | > 25 | 
4 | COc1cc2ncnc(Nc3ccc4oc(C(=O)/C=C/c5ccc(N(C)C)cc5)cc4c3)c2cc1OC | > 25 | > 25 | > 25 | 
5 | COc1cc2ncnc(Nc3ccc4oc(C(=O)/C=C/c5ccc(C)o5)cc4c3)c2cc1OC | > 25 | > 25 | > 25 | 
6 | COc1cc2ncnc(Nc3ccc4oc(C(=O)/C=C/c5ccc(-n6cccn6)cc5)cc4c3)c2cc1OC | > 25 | > 25 | > 25 | 
7 | COc1cc2ncnc(Nc3ccc4oc(C(=O)/C=C/c5ccc(Br)cc5)cc4c3)c2cc1OC | 18.4 | > 25 | 24.8 | 
8 | COc1cc2ncnc(Nc3ccc4oc(C(=O)/C=C/c5ccc(F)c(F)c5)cc4c3)c2cc1OC | 16.6 | > 25 | > 25 | 
9 | COc1cc2ncnc(Nc3ccc4oc(C(=O)/C=C/c5ccncc5)cc4c3)c2cc1OC | 6.4 | > 25 | 6.36 | 
10 | COc1cc2ncnc(Nc3ccc4oc(C(=O)/C=C/c5cccs5)cc4c3)c2cc1OC | > 25 | > 25 | > 25 | 
11 | COc1cc2ncnc(Nc3ccc4oc(C(=O)/C=C/c5ccccn5)cc4c3)c2cc1OC | > 25 | > 25 | > 25 | 
12 | COc1cc2ncnc(Nc3ccc4oc(C(=O)/C=C/c5ccccc5)cc4c3)c2cc1OC | 7.03 | 21.6 | 3.18 | 
13 | COc1cc2ncnc(Nc3ccc4oc(C(=O)/C=C/c5c[nH]c6ccccc56)cc4c3)c2cc1OC | 9.52 | > 25 | 4.95 | 
14 | COc1cc(/C=C/C(=O)c2cc3cc(Nc4ncnc5cc(OC)c(OC)cc45)ccc3o2)cc(OC)c1 | 5.93 | > 25 | 5.61 | Activity [4]: 29.4%; inhibition [5]: 38%; Activity [6]: 10%; Activity [7]: 12.8%; Activity [8]: 6.91%; inhibition [9]: 10%; Activity [10]: 47.7%; inhibition [11]: 16%; Activity [12]: 77.6%; Activity [13]: 9.05%; Activity [14]: 6.44%
15 | COc1cc2ncnc(Nc3ccc4oc(C(=O)/C=C/c5ccc(N6CCN(C)CC6)cc5)cc4c3)c2cc1OC | > 25 | > 25 | > 25 | 
16 | COc1cc2ncnc(Nc3ccc4oc(C(=O)/C=C/c5cc6ccccc6o5)cc4c3)c2cc1OC | 17.1 | > 25 | > 25 | 
17 | COc1ccc(/C=C/C(=O)c2cc3cc(Nc4ncnc5cc(OC)c(OC)cc45)ccc3o2)cc1OC | > 25 | > 25 | > 25 | 
18 | COc1cc2ncnc(Nc3ccc4oc(C(=O)/C=C/c5ccc(N6CCOCC6)cc5)cc4c3)c2cc1OC | > 25 | > 25 | > 25 | 
